Assay results: ChEMBL document CHEMBL4689842, “EUbOPEN Chemogenomics Library wave 1” (2021)
Values joined by “and” are separate entries in the source; they are usually repeats but may differ in a detail not shown here. Equal values may be shown once.

Experiments:
Type in all cases: toxicity, cell-based
[1] = system: Fibroblast; experiment: Multiplex assay against human fibroblast; conditions: 10 µM, compound concentration 10 uM
Outline: (§1)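 Tubulin, mitochondrial-mass and membrane-permeability phenotypes are per cents of healthy-nucleus cells. Cells were gated by CellPathfinder machine learning into Hoechst high-intensity objects or normal cells, normal cells into healthy, pyknosed or fragmented nuclei, and pyknosed cells into mitotic or apoptotic. Before that, live cells stained at seeding with Hoechst33342, BioTracker Green Microtubule Cytoskeleton Dye, MitoTracker Red and Annexin V Alexa Fluor 680 were imaged on a CQ1 microscope at 37°C and 5% CO2 after compound addition.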

[2] = system: HEK-293T; experiment: Multiplex assay against HEK293T; conditions: human, 10 µM, compound concentration 10 uM; outline: as §1;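 for Population Tubulin-Different-Phenotype (%): share of the cells with healthy nuclei that show this phenotype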
[3] = system: Fibroblast; experiment: Incucyte cell viability with human fibroblast; conditions: 10 µM, compound concentration 10 uM; note: filed as whole numbers so only -1 and 0 and 1 occur
[4] = system: U2OS; experiment: Incucyte cell viability with U2OS; conditions: human, 10 µM, compound concentration 10 uM; note: filed as whole numbers so only -1 and 0 and 1 occur
[5] = system: U2OS; experiment: Multiplex assay against U2OS; conditions: human, 10 µM, compound concentration 10 uM; outline: as §1
[6] = system: HEK-293T; experiment: Incucyte cell viability with HEK293T; conditions: human, 10 µM, compound concentration 10 uM; note: filed as whole numbers so only -1 and 0 and 1 occur
[7] = 0 h, replicate number 2, timepoint 0 hours
[8] = 6 h, replicate number 1, timepoint 6 hours
[9] = 6 h, replicate number 2, timepoint 6 hours
[10] = 12 h, replicate number 1, timepoint 12 hours
[11] = 18 h, replicate number 1, timepoint 18 hours
[12] = 24 h, replicate number 1, timepoint 24 hours
[13] = 0 h, replicate number 1, timepoint 0 hours

Compound: C[C@@H]1CN(c2cc(-c3nn(C)c4ccc(OC5(C)CC5)cc34)ncn2)C[C@H](C)O1 [MLi-2-NC]
- Population Apoptotic (%) ([1]; 12 h, replicate 1): 65% and 70%
- Population Fragmented Nuclei (%) ([1]; 12 h, replicate 1): 24% and 21%
- Population Healthy Nuclei (%) ([1]; 12 h, replicate 1): 59% and 61%
- Population Hoechst High Intensity Objects (%) ([1]; 12 h, replicate 1): 9% and 12%
- Population Mitochondria Different-Phenotype (%) ([1]; 12 h, replicate 1): 3%
- Population Mitotic Cells (%) ([1]; 12 h, replicate 1): 34% and 29%
- Population Normal (%) ([1]; 12 h, replicate 1): 90% and 87%
- Population Pyknosed Nuclei (%) ([1]; 12 h, replicate 1): 16%
- Total Cell Count ([1]; 12 h, replicate 1): 234 and 261
- Population Apoptotic (%) ([1]; 12 h, replicate 2): 42% and 50%
- Population Fragmented Nuclei (%) ([1]; 12 h, replicate 2): 44% and 53%
- Population Healthy Nuclei (%) ([1]; 12 h, replicate 2): 36% and 42%
- Population Hoechst High Intensity Objects (%) ([1]; 12 h, replicate 2): 32% and 43%
- Population Membrane Permeable-Phenotype (%) ([1]; 12 h, replicate 2): 21% and 15%
- Population Mitochondria Different-Phenotype (%) ([1]; 12 h, replicate 2): 7% and 10%
- Population Mitotic Cells (%) ([1]; 12 h, replicate 2): 57% and 50%
- Population Normal (%) ([1]; 12 h, replicate 2): 67% and 56%
- Population Tubulin-Different-Phenotype (%) ([1]; 12 h, replicate 2): 21% and 20%
- Total Cell Count ([1]; 12 h, replicate 2): 56 and 83
- Population Apoptotic (%) ([1]; 24 h, replicate 1): 45% and 61%
- Population Fragmented Nuclei (%) ([1]; 24 h, replicate 1): 25% and 27%
- Population Healthy Nuclei (%) ([1]; 24 h, replicate 1): 59% and 56%
- Population Hoechst High Intensity Objects (%) ([1]; 24 h, replicate 1): 12% and 11%
- Population Membrane Permeable-Phenotype (%) ([1]; 24 h, replicate 1): 9% and 7%
- Population Mitochondria Different-Phenotype (%) ([1]; 24 h, replicate 1): 3% and 9%
- Population Mitotic Cells (%) ([1]; 24 h, replicate 1): 54% and 38%
- Population Normal (%) ([1]; 24 h, replicate 1): 87% and 88%
- Population Pyknosed Nuclei (%) ([1]; 24 h, replicate 1): 14% and 16%
- Population Tubulin-Different-Phenotype (%) ([1]; 24 h, replicate 1): 8% and 22%
- Total Cell Count ([1]; 24 h, replicate 1): 282 and 230
- Population Apoptotic (%) ([1]; 24 h, replicate 2): 62% and 50%
- Population Fragmented Nuclei (%) ([1]; 24 h, replicate 2): 53% and 63%
- Population Healthy Nuclei (%) ([1]; 24 h, replicate 2): 21% and 28%
- Population Hoechst High Intensity Objects (%) ([1]; 24 h, replicate 2): 33% and 34%
- Population Membrane Permeable-Phenotype (%) ([1]; 24 h, replicate 2): 42% and 23%
- Population Mitotic Cells (%) ([1]; 24 h, replicate 2): 37% and 50%
- Population Normal (%) ([1]; 24 h, replicate 2): 66% and 65%
- Population Tubulin-Different-Phenotype (%) ([1]; 24 h, replicate 2): 42% and 30%
- Total Cell Count ([1]; 24 h, replicate 2): 48 and 70
- Population Apoptotic (%) ([2]; 12 h, replicate 1): 9% and 22%
- Population Fragmented Nuclei (%) ([2]; 12 h, replicate 1): 18% and 14%
- Population Healthy Nuclei (%) ([2]; 12 h, replicate 1): 55% and 62%
- Population Hoechst High Intensity Objects (%) ([2]; 12 h, replicate 1): 10% and 16%
- Population Membrane Permeable-Phenotype (%) ([2]; 12 h, replicate 1): 4% and 3%
- Population Mitochondria Different-Phenotype (%) ([2]; 12 h, replicate 1): 5% and 6%
- Population Mitotic Cells (%) ([2]; 12 h, replicate 1): 90% and 77%
- Population Normal (%) ([2]; 12 h, replicate 1): 89% and 83%
- Population Pyknosed Nuclei (%) ([2]; 12 h, replicate 1): 25% and 23%
- Total Cell Count ([2]; 12 h, replicate 1): 441 and 673
- Population Apoptotic (%) ([2]; 12 h, replicate 2): 6% and 12%
- Population Fragmented Nuclei (%) ([2]; 12 h, replicate 2): 7% and 4%
- Population Healthy Nuclei (%) ([2]; 12 h, replicate 2): 87% and 89%
- Population Hoechst High Intensity Objects (%) ([2]; 12 h, replicate 2): 2% and 3%
- Population Membrane Permeable-Phenotype (%) ([2]; 12 h, replicate 2): 2%
- Population Mitochondria Different-Phenotype (%) ([2]; 12 h, replicate 2): 8% and 14%
- Population Mitotic Cells (%) ([2]; 12 h, replicate 2): 93% and 87%
- Population Normal (%) ([2]; 12 h, replicate 2): 97% and 96%
- Population Pyknosed Nuclei (%) ([2]; 12 h, replicate 2): 4% and 6%
- Population Tubulin-Different-Phenotype (%) ([2]; 12 h, replicate 2): 5% and 14%
- Total Cell Count ([2]; 12 h, replicate 2): 1849 and 1412
- Population Apoptotic (%) ([2]; 24 h, replicate 1): 11% and 25%
- Population Fragmented Nuclei (%) ([2]; 24 h, replicate 1): 16% and 12%
- Population Healthy Nuclei (%) ([2]; 24 h, replicate 1): 72% and 75%
- Population Hoechst High Intensity Objects (%) ([2]; 24 h, replicate 1): 6% and 11%
- Population Membrane Permeable-Phenotype (%) ([2]; 24 h, replicate 1): 3%
- Population Mitochondria Different-Phenotype (%) ([2]; 24 h, replicate 1): 1% and 5%
- Population Mitotic Cells (%) ([2]; 24 h, replicate 1): 88% and 74%
- Population Normal (%) ([2]; 24 h, replicate 1): 93% and 88%
- Population Pyknosed Nuclei (%) ([2]; 24 h, replicate 1): 10% and 12%
- Total Cell Count ([2]; 24 h, replicate 1): 505 and 711
- Population Apoptotic (%) ([2]; 24 h, replicate 2): 3% and 7%
- Population Fragmented Nuclei (%) ([2]; 24 h, replicate 2): 24% and 13%
- Population Healthy Nuclei (%) ([2]; 24 h, replicate 2): 73% and 83%
- Population Hoechst High Intensity Objects (%) ([2]; 24 h, replicate 2): 2% and 4%
- Population Membrane Permeable-Phenotype (%) ([2]; 24 h, replicate 2): 5%
- Population Mitochondria Different-Phenotype (%) ([2]; 24 h, replicate 2): 2% and 4%
- Population Mitotic Cells (%) ([2]; 24 h, replicate 2): 96% and 92%
- Population Normal (%) ([2]; 24 h, replicate 2): 97% and 95%
- Population Pyknosed Nuclei (%) ([2]; 24 h, replicate 2): 1% and 3%
- Total Cell Count ([2]; 24 h, replicate 2): 3187 and 2081
- Growth Rate [3, 7]: 0
- Growth Rate [3, 8]: 0
- Growth Rate [3, 9]: 1
- Growth Rate [3, 10]: 1
- Growth Rate [3, 11]: 0
- Growth Rate [3, 12]: 0
- Growth Rate [4, 13]: 1
- Growth Rate [4, 7]: 0
- Growth Rate [4, 8]: 1
- Growth Rate [4, 10]: 1
- Growth Rate [4, 11]: 0
- Growth Rate ([4]; 18 h, replicate number 2, timepoint 18 hours): 1
- Growth Rate [4, 12]: 0
- Growth Rate ([4]; 24 h, replicate number 2, timepoint 24 hours): 1
- Population Apoptotic (%) ([5]; 12 h, replicate 1): 80% and 54%
- Population Fragmented Nuclei (%) ([5]; 12 h, replicate 1): 2%
- Population Healthy Nuclei (%) ([5]; 12 h, replicate 1): 93% and 87%
- Population Hoechst High Intensity Objects (%) ([5]; 12 h, replicate 1): 4% and 5%
- Population Membrane Permeable-Phenotype (%) ([5]; 12 h, replicate 1): 19% and 9%
- Population Mitochondria Different-Phenotype (%) ([5]; 12 h, replicate 1): 14% and 30%
- Population Mitotic Cells (%) ([5]; 12 h, replicate 1): 20% and 45%
- Population Normal (%) ([5]; 12 h, replicate 1): 95% and 94%
- Population Pyknosed Nuclei (%) ([5]; 12 h, replicate 1): 3% and 7%
- Population Tubulin-Different-Phenotype (%) ([5]; 12 h, replicate 1): 16% and 29%
- Total Cell Count ([5]; 12 h, replicate 1): 165 and 347
- Population Apoptotic (%) ([5]; 12 h, replicate 2): 50% and 40%
- Population Fragmented Nuclei (%) ([5]; 12 h, replicate 2): 5% and 7%
- Population Healthy Nuclei (%) ([5]; 12 h, replicate 2): 91% and 88%
- Population Hoechst High Intensity Objects (%) ([5]; 12 h, replicate 2): 9% and 15%
- Population Membrane Permeable-Phenotype (%) ([5]; 12 h, replicate 2): 14% and 7%
- Population Mitochondria Different-Phenotype (%) ([5]; 12 h, replicate 2): 21% and 26%
- Population Mitotic Cells (%) ([5]; 12 h, replicate 2): 50% and 60%
- Population Normal (%) ([5]; 12 h, replicate 2): 90% and 84%
- Population Tubulin-Different-Phenotype (%) ([5]; 12 h, replicate 2): 14% and 41%
- Total Cell Count ([5]; 12 h, replicate 2): 153 and 242
- Population Apoptotic (%) ([5]; 24 h, replicate 1): 44% and 50%
- Population Healthy Nuclei (%) ([5]; 24 h, replicate 1): 92%
- Population Hoechst High Intensity Objects (%) ([5]; 24 h, replicate 1): 1%
- Population Membrane Permeable-Phenotype (%) ([5]; 24 h, replicate 1): 10% and 3%
- Population Mitochondria Different-Phenotype (%) ([5]; 24 h, replicate 1): 16% and 21%
- Population Mitotic Cells (%) ([5]; 24 h, replicate 1): 55% and 50%
- Population Normal (%) ([5]; 24 h, replicate 1): 98%
- Population Tubulin-Different-Phenotype (%) ([5]; 24 h, replicate 1): 16% and 32%
- Total Cell Count ([5]; 24 h, replicate 1): 226 and 387
- Population Fragmented Nuclei (%) ([5]; 24 h, replicate 2): 4% and 3%
- Population Healthy Nuclei (%) ([5]; 24 h, replicate 2): 90% and 93%
- Population Hoechst High Intensity Objects (%) ([5]; 24 h, replicate 2): 11% and 4%
- Population Membrane Permeable-Phenotype (%) ([5]; 24 h, replicate 2): 12% and 8%
- Population Mitochondria Different-Phenotype (%) ([5]; 24 h, replicate 2): 27% and 18%
- Population Normal (%) ([5]; 24 h, replicate 2): 88% and 95%
- Population Pyknosed Nuclei (%) ([5]; 24 h, replicate 2): 4% and 3%
- Population Tubulin-Different-Phenotype (%) ([5]; 24 h, replicate 2): 18% and 37%
- Total Cell Count ([5]; 24 h, replicate 2): 183 and 245
- Growth Rate [6, 13]: 0
- Growth Rate [6, 8]: 1
- Growth Rate [6, 9]: 0
- Growth Rate [6, 10]: 0
- Growth Rate [6, 11]: 0
- Growth Rate [6, 12]: 0
